Holding throughout (assay type): functional
Experiment [1] relates to Bacillus subtilis. Description: Antimicrobial activity against Bacillus subtilis NCIM 2063 at 100 ug/disk after 24 hrs by agar disc-diffusion method. Particulars: NCIM 2063, 24 h, read-out: DIZ. An outline of the steps: (§1)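 Agar disc diffusion with NCIM strains. Sterile 6 mm filter-paper discs were moistened with compound in DMSO at 100 or 200 per disc and placed on agar plates pre-inoculated with each organism. Plates were incubated at 37 °C. Growth-inhibition zone diameter was read at 24 h for bacteria and 48 h for fungi.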
Background: Agar diffusion results depend on both activity and mobility in agar.

The test system of experiment [2] is Fusarium solani. Description: Antimicrobial activity against Fusarium solani NCIM 1330 at 200 ug/disk after 48 hrs by agar disc-diffusion method. Particulars: NCIM 1330, 48 h, read-out: DIZ. An outline of the steps: as §1
The subject of experiment [3] is Klebsiella pneumoniae. Description: Antimicrobial activity against Klebsiella pneumoniae NCIM 2957 at 100 ug/disk after 24 hrs by agar disc-diffusion method. The following applies: NCIM 2957, 24 h, read-out: DIZ. An outline of the steps:
as §1

Experiment [4] relates to Bacillus subtilis. Description: Antimicrobial activity against Bacillus subtilis NCIM 2063 at 200 ug/disk after 24 hrs by agar disc-diffusion method. Particulars: NCIM 2063, 24 h, read-out: DIZ. An outline of the steps:
as §1

For experiment [5], the system named is Radical scavenging activity. Description: Antioxidant activity assessed as DPPH free radical scavenging activity at 100 uM after 20 mins. An outline of the steps: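 Compound solutions were added to DPPH in dioxane/ethanol and kept at ambient temperature for 20 min, then absorbance was read at 517 nm. Percent inhibition = (A_control − A_sample)/A_control × 100, […].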
A general note: Loss of DPPH colour is used to gauge radical scavenging.

The test system of experiment [6] is Proteus vulgaris. Description: Antimicrobial activity against Proteus vulgaris NCIM 2027 at 100 ug/disk after 24 hrs by agar disc-diffusion method. Particulars: NCIM 2027, 24 h, read-out: DIZ.
In experiment [7] the test system is Curvularia lunata. Description: Antimicrobial activity against Curvularia lunata NCIM 716 at 100 ug/disk after 48 hrs by agar disc-diffusion method. Particulars: NCIM 716, 48 h, read-out: DIZ. An outline of the steps: as §1
Experiment [8] has as its system Aspergillus niger. Description: Antimicrobial activity against Aspergillus niger NCIM 596 at 200 ug/disk after 48 hrs by agar disc-diffusion method. Particulars: NCIM 596, 48 h, read-out: DIZ. The essentials:
as §1

Experiment [9] deals with Klebsiella pneumoniae. Description: Antimicrobial activity against Klebsiella pneumoniae NCIM 2957 at 200 ug/disk after 24 hrs by agar disc-diffusion method. The following applies: NCIM 2957, 24 h, read-out: DIZ. The essentials:
as §1

Experiment [10] concerns Staphylococcus aureus. Description: Antimicrobial activity against Staphylococcus aureus NCIM 5021 at 100 ug/disk after 24 hrs by agar disc-diffusion method. The following applies: NCIM 5021, 24 h, read-out: DIZ. The essentials: as §1
Experiment [11] relates to Fusarium solani. Description: Antimicrobial activity against Fusarium solani NCIM 1330 at 100 ug/disk after 48 hrs by agar disc-diffusion method. Particulars: NCIM 1330, 48 h, read-out: DIZ. An outline of the steps: as §1
Experiment [12] in a line: Antioxidant activity assessed as nitric oxide scavenging activity at 100 uM after 120 min by Griess assay. The essentials:
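Sodium nitroprusside (5 mM) in phosphate buffer pH 7.4 was incubated with test compound dissolved in dioxane/methanol at 25 °C for 120 min. A solvent-only control was run in parallel. Aliquots were mixed 1:1 with Griess reagent (1% sulfanilamide, 0.1% N-naphthylethylenediamine dihydrochloride, 2% o-phosphoric acid in water).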

Experiment [13] has as its system Aspergillus niger. Description: Antimicrobial activity against Aspergillus niger NCIM 596 at 100 ug/disk after 48 hrs by agar disc-diffusion method. Particulars: NCIM 596, 48 h, read-out: DIZ. An outline of the steps:
as §1

The test system of experiment [14] is Staphylococcus aureus. Description: Antimicrobial activity against Staphylococcus aureus NCIM 5021 at 200 ug/disk after 24 hrs by agar disc-diffusion method. The following applies: NCIM 5021, 24 h, read-out: DIZ. The essentials: as §1
The test system of experiment [15] is Proteus vulgaris. Description: Antimicrobial activity against Proteus vulgaris NCIM 2027 at 200 ug/disk after 24 hrs by agar disc-diffusion method. The following applies: NCIM 2027, 24 h, read-out: DIZ.
The subject of experiment [16] is Curvularia lunata. Description: Antimicrobial activity against Curvularia lunata NCIM 716 at 200 ug/disk after 48 hrs by agar disc-diffusion method. The following applies: NCIM 716, 48 h, read-out: DIZ. The essentials: as §1

Structures are written as SMILES.

These results are taken from ChEMBL document CHEMBL1240473, “Synthesis and bioassay of aminosulfonyl-1,3,4-oxadiazoles and their interconversion to 1,3,4-thiadiazoles” (2010).

For `O=S(=O)(Cc1nnc(-c2ccccc2)s1)Nc1ccccc1`, the zone of inhibition at 100 µg/disc was determined as 18 mm with Bacillus subtilis [1]; 14 mm in the experiment with Klebsiella pneumoniae [3]; 15 mm in the experiment with Proteus vulgaris [6]; 24 mm with Curvularia lunata [7]; 19 mm in the experiment on Staphylococcus aureus [10]; 22 mm in the experiment on Fusarium solani [11]. For the same compound, in the experiment on Aspergillus niger [13], the zone of inhibition at 100 µg/disc was 19 mm. For the same compound, the zone of inhibition at 200 µg/disc is 24 mm in the experiment on Fusarium solani [2]; 20 mm with Bacillus subtilis [4]; 21 mm in the experiment on Aspergillus niger [8]; 17 mm in the experiment with Klebsiella pneumoniae [9]; 22 mm in the experiment with Staphylococcus aureus [14]; 16 mm with Proteus vulgaris [15]. For the same compound, the zone of inhibition at 200 µg/disc with Curvularia lunata [16] stood at 25 mm. Moreover, the Activity stood at 27.8% in [5] and 25.4% in experiment [12].

Take `O=S(=O)(Cc1nnc(-c2ccccc2)o1)Nc1ccccc1`: the zone of inhibition at 100 µg/disc with Bacillus subtilis [1] was 9 mm; with Klebsiella pneumoniae [3] it was 7 mm; with Proteus vulgaris [6] it was 6 mm; with Curvularia lunata [7], 13 mm; with Staphylococcus aureus [10] it was 10 mm; with Fusarium solani [11], 11 mm. In addition, the zone of inhibition at 100 µg/disc in the experiment with Aspergillus niger [13] worked out at 12 mm. For the same compound, the zone of inhibition at 200 µg/disc with Fusarium solani [2] came out at 13 mm; with Bacillus subtilis [4], 11 mm; in the experiment on Aspergillus niger [8] it was 16 mm; in the experiment with Klebsiella pneumoniae [9] it was 9 mm; with Staphylococcus aureus [14], 13 mm; in the experiment on Proteus vulgaris [15], 8 mm. The zone of inhibition at 200 µg/disc in the experiment on Curvularia lunata [16] is 15 mm. Besides, the Activity was determined as 62.3% in [5] and 63.5% in experiment [12].

For the compound `O=C1O[C@H]([C@@H](O)CO)C(O)=C1O`, the Activity in experiment [5] was 95.4%; in experiment [12] it was 96.9%.

`Cc1ccc(NS(=O)(=O)Cc2nnc(-c3ccc(C)cc3)s2)cc1`: the zone of inhibition at 100 µg/disc is 22 mm in the experiment with Bacillus subtilis [1]; 18 mm with Klebsiella pneumoniae [3]; 13 mm with Proteus vulgaris [6]; 21 mm in the experiment on Curvularia lunata [7]; 20 mm in the experiment with Staphylococcus aureus [10]; 19 mm in the experiment with Fusarium solani [11]. The zone of inhibition at 100 µg/disc with Aspergillus niger [13] was found to be 17 mm. The zone of inhibition at 200 µg/disc in the experiment on Fusarium solani [2] was 22 mm; in the experiment with Bacillus subtilis [4], 24 mm; with Aspergillus niger [8], 18 mm; with Klebsiella pneumoniae [9], 19 mm; in the experiment on Staphylococcus aureus [14], 23 mm; in the experiment on Proteus vulgaris [15] it was 15 mm. Further, the zone of inhibition at 200 µg/disc with Curvularia lunata [16] amounted to 24 mm. Also, the Activity was 32.3% in experiment [5] and 29.4% in experiment [12].

Regarding `O=S(=O)(Cc1nnc(-c2ccc(Cl)cc2)o1)Nc1ccc(Cl)cc1`, the zone of inhibition at 100 µg/disc in the experiment on Bacillus subtilis [1] came out at 11 mm; in the experiment on Klebsiella pneumoniae [3] it was 9 mm; in the experiment with Proteus vulgaris [6], 10 mm; with Curvularia lunata [7] it was 13 mm; with Staphylococcus aureus [10], 12 mm; with Fusarium solani [11], 14 mm. The zone of inhibition at 100 µg/disc in the experiment on Aspergillus niger [13] stood at 11 mm. Besides, the zone of inhibition at 200 µg/disc with Fusarium solani [2] came to 16 mm; in the experiment on Bacillus subtilis [4], 13 mm; with Aspergillus niger [8], 13 mm; with Klebsiella pneumoniae [9], 10 mm; with Staphylococcus aureus [14], 14 mm; with Proteus vulgaris [15], 11 mm. Further, in the experiment on Curvularia lunata [16], the zone of inhibition at 200 µg/disc worked out at 15 mm. Further, the Activity in experiment [5] was determined as 69.6%; in experiment [12] it was 70.5%.
